Laboratory results from ChEMBL document CHEMBL1136843, “N-Benzyl-1-heteroaryl-3-(trifluoromethyl)-1H-pyrazole-5-carboxamides as inhibitors of co-activator associated arginine methyltransferase 1 (CARM1)” (Bioorg Med Chem Lett, 2009).
Calls of active or inactive are those of the source. The calls are words filed in the database; no cut-off is given here.

How the values were obtained:
[1] = biological target: T1, Histone-arginine methyltransferase CARM1 (Mus musculus, UniProt Q9WVG6); experiment: Inhibition of mouse recombinant his-tagged CARM1 expressed in Sf9 cells by histone methyltransferase assay
T1 sequence (Q9WVG6 whole entry): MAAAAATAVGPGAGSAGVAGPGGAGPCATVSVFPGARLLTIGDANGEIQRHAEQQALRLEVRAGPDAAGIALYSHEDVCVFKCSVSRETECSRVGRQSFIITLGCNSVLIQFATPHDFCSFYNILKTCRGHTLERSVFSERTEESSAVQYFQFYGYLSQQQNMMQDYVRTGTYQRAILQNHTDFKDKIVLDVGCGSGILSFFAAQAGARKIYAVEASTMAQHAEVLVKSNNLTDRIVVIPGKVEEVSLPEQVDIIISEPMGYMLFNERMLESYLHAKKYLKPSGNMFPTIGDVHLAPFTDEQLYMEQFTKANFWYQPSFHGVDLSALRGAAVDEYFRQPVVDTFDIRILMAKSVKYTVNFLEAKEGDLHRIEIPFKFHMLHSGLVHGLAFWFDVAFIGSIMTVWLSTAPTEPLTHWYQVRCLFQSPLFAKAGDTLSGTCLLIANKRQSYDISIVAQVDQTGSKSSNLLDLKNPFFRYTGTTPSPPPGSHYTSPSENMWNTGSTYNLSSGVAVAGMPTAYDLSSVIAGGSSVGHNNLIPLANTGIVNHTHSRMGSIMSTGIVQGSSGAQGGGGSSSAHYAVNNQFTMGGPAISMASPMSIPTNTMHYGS
Outline: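 Recombinant CARM1 diluted in Tris–HCl pH 9 and pre-incubated with compound for 10 min at rt. Histone H3 substrate plus SAM containing 20% [3H]SAM then added and incubated 15 min at 30 °C. Reaction quenched with SAH, spotted onto P30 filtermat with wax scintillant, and incorporated radioactivity counted.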

[2] = biological target: T2, Histone-arginine methyltransferase CARM1 (Mus musculus) (UniProt Q9WVG6); experiment: Inhibition of mouse recombinant CARM1 assessed as inhibition of histone H3 methylation at 5 uM after 48 hrs by cell based assay
T2 sequence (whole entry): T1 sequence (Q9WVG6 whole entry)
Outline: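 Cell-based readout of histone H3 arginine 26 methylation, a CARM1 target site, in two different cell lines treated with compound up to […] for 48 h.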

Estrogen receptor = biological target: T3, Estrogen receptor (Homo sapiens, UniProt P03372); experiment: Antiestrogenic activity in human T47D cells expressing estrogen receptor assessed as estrogen-dependent transcription by luciferase reporter gene assay; assay type: cell-based
T3 sequence (P03372 whole entry): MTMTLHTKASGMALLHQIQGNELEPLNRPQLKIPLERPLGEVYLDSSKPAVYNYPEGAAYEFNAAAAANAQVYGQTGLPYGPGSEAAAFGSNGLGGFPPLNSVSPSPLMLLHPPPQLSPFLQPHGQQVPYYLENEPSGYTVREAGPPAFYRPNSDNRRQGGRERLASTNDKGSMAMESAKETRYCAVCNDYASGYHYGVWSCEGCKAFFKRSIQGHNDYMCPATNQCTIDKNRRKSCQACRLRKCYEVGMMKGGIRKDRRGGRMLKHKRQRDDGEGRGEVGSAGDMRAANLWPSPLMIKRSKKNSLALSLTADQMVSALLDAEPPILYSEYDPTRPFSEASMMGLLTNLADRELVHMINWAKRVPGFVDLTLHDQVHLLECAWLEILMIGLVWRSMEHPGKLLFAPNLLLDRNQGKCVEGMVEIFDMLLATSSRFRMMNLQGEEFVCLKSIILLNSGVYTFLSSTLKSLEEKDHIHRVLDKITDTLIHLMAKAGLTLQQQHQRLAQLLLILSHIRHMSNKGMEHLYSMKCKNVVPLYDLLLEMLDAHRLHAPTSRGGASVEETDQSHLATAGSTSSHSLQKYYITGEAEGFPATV

[3] = biological target: T4, Histone-lysine N-methyltransferase SETD7 (Homo sapiens, UniProt Q8WTS6); experiment: Inhibition of Set7/9 lysine methyltransferase
T4 sequence (Q8WTS6 whole entry): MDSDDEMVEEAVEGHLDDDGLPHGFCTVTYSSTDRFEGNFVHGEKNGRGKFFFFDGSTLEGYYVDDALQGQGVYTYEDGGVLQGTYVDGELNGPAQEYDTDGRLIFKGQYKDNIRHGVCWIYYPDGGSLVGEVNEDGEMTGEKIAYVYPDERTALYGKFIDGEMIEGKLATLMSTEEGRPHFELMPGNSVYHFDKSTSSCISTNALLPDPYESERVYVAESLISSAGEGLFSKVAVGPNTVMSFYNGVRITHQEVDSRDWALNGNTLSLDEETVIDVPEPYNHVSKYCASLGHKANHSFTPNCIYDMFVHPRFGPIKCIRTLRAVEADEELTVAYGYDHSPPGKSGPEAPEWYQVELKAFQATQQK

T47D = experiment: Growth inhibition of human estrogen-dependent T47D cells after 72 hrs; assay type: functional, cell-based
Outline: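 T47D breast ductal carcinoma cells stimulated with estradiol and counted after 72 h; tamoxifen as positive control.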

DU-145 = experiment: Cytotoxicity against human DU145 cells by MTT assay; assay type: functional, cell-based
Outline: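 DU145 prostate carcinoma cell growth measured by MTT proliferation assay; HDAC inhibitor MS-275 as positive control.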

Androgen receptor = biological target: T5, Androgen receptor (Homo sapiens, UniProt P10275); experiment: Antiandrogenic activity in human MDA-MB-453 cells expressing androgen receptor assessed as inhibition of DHT-induced androgen-dependent transcription by luciferase reporter gene assay; assay type: cell-based
T5 sequence (P10275 whole entry): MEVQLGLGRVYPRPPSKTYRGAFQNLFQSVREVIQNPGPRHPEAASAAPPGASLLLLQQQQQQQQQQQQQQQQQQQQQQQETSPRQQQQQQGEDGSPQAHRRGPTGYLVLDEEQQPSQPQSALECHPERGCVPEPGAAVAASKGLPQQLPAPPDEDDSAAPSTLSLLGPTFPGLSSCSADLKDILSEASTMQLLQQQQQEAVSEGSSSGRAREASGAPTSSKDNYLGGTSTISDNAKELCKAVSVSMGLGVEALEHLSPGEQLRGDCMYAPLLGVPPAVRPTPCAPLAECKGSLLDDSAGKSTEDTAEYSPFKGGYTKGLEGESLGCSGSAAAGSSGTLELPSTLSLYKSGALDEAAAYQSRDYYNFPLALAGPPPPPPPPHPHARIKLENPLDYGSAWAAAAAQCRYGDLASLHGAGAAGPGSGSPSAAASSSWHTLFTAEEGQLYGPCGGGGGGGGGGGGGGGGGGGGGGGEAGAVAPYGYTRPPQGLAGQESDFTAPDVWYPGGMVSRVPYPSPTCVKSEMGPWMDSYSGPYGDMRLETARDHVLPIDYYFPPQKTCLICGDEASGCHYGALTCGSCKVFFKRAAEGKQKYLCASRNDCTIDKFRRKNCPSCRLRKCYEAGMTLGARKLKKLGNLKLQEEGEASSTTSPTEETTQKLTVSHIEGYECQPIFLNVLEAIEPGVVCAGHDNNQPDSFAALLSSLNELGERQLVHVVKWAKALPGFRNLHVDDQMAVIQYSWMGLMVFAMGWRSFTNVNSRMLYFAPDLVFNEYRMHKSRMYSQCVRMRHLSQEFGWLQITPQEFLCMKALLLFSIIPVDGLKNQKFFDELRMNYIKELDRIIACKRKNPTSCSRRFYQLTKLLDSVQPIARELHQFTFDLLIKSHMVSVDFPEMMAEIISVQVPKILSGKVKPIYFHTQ

[4] = biological target: Protein arginine N-methyltransferase 1 (Homo sapiens, UniProt Q99873); experiment: Inhibition of PRMT1
Sequence of Protein arginine N-methyltransferase 1 (Q99873 whole entry): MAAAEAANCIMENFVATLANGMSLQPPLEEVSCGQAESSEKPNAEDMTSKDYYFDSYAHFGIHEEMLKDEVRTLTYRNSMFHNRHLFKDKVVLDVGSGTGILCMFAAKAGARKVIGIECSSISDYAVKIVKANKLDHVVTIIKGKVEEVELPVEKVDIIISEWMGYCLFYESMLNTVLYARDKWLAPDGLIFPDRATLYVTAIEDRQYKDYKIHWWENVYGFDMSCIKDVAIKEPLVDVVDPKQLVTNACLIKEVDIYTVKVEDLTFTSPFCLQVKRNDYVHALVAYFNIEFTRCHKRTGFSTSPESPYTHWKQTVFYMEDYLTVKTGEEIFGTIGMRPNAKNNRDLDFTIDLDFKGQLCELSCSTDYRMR

SMILES | IC50 [1] | also measured
COc1ccccc1CNC(=O)c1cc(C(F)(F)F)nn1-c1cccc2cc(CNC(=O)[C@H](C)N)oc12 | > 10000 nM | 
C[C@H](N)C(=O)NCc1ccc(-n2nc(C(F)(F)F)cc2C(=O)NCc2ccccn2)s1 | 3350 nM | 
C[C@H](N)C(=O)NCc1ccc(-n2nc(C(F)(F)F)cc2C(=O)NCc2ccccc2F)s1 | 2310 nM | 
C[C@H](N)C(=O)NCc1ccc(-n2nc(C(F)(F)F)cc2C(=O)NCc2ccccc2C(F)(F)F)s1 | 4480 nM | 
Nc1ccccc1NC(=O)c1ccc(CNC(=O)OCc2cccnc2)cc1 [ENTINOSTAT] |  | IC50 (DU-145): 2000 nM
COc1ccccc1CNC(=O)c1cc(C(F)(F)F)nn1-c1cccc(CNC(=O)[C@H](C)N)n1 | 3050 nM | 
CC/C(=C(\c1ccccc1)c1ccc(OCCN(C)C)cc1)c1ccccc1 [TAMOXIFEN] |  | IC50 (T47D): 1000 nM
CC(C)Oc1ccccc1CNC(=O)c1cc(C(F)(F)F)nn1-c1ccc(CNC(=O)[C@H](C)N)s1 | 2920 nM | 
COc1ccccc1CNC(=O)c1cc(C(F)(F)F)nn1-c1cc(CNC(=O)[C@H](C)N)ccn1 | 4200 nM | 
COc1ccccc1CNC(=O)c1cc(C(F)(F)F)nn1-c1cccc2c1CN(CNC(=O)[C@H](C)N)C2 | > 10000 nM | 

More lines, in order of falling IC50 [1], values ahead:

IC50 [1] | SMILES | also measured
2200 nM | COc1ccccc1CNC(=O)c1cc(C(F)(F)F)nn1-c1nc(CNC(=O)[C@H](C)N)cs1 | 
790 nM | C[C@H](N)C(=O)NCc1cc(-n2nc(C(F)(F)F)cc2C(=O)NCc2ccccc2F)cs1 | 
770 nM | COC(=O)c1ccccc1CNC(=O)c1cc(C(F)(F)F)nn1-c1csc(CNC(=O)[C@H](C)N)c1 | 
370 nM | COc1cccc(CNC(=O)c2cc(C(F)(F)F)nn2-c2csc(CNC(=O)[C@H](C)N)c2)c1 | 
300 nM | COc1ccccc1CNC(=O)c1cc(C(F)(F)F)nn1-c1ccc(CNC(=O)[C@H](C)N)s1 | 
260 nM | Cc1ccccc1CNC(=O)c1cc(C(F)(F)F)nn1-c1csc(CNC(=O)[C@H](C)N)c1 | 
230 nM | C[C@H](N)C(=O)NCc1ccc(-n2nc(C(F)(F)F)cc2C(=O)NCc2ccccc2)s1 | 
220 nM | C[C@H](N)C(=O)NCc1cc(-n2nc(C(F)(F)F)cc2C(=O)NCc2ccccc2)cs1 | 
60 nM | COc1ccccc1CNC(=O)c1cc(C(F)(F)F)nn1-c1csc(CNC(=O)[C@H](C)N)c1 | Activity [2]: inactive; IC50 (Estrogen receptor): > 10000 nM; IC50 [3]: > 100000 nM; IC50 (T47D): > 10000 nM; IC50 (DU-145): 18000 nM; IC50 (Androgen receptor): > 10000 nM; IC50 [4]: > 100000 nM
60 nM | COc1ccccc1CNC(=O)c1cc(C(F)(F)F)nn1-c1cccc(CNC(=O)[C@H](C)N)c1 | IC50 (Estrogen receptor): > 10000 nM; IC50 (T47D): > 10000 nM; IC50 (DU-145): 18000 nM; IC50 (Androgen receptor): > 10000 nM
